Our source for the GI50, Stability and RatioGI50 values is ChEMBL document CHEMBL1921724, “In search of a cytostatic agent derived from the alkaloid lycorine: synthesis and growth inhibitory properties of lycorine derivatives” (Bioorg Med Chem, 2011).

SMILES strings stand for the structures.

For one data set, the system named is T98G. Nature of the data set: Growth inhibition of pro-apoptotic stimuli-resistant human T98G cells after 72 hrs by MTT assay. The data set is classed as functional. The method in brief:
(§1)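 Cells seeded at 10,000 to 40,000 cells/mL depending on cell type and allowed to attach for 24 h. They were then cultured 72 h with or without compound (untreated control). Living cells were measured by MTT reduction to formazan, read at 570 nm against a 630 nm reference. GI50 was derived from the growth levels.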

Data set [1] in a line: Chemical stability of the compound at pH 5 to 7.4. The format is physicochemical. The note with it: buffer.
For another data set, the system named is MCF7. Nature of the data set: Growth inhibition of human MCF7 cells after 72 hrs by MTT assay. The data set is classed as functional. The conditions noted are these: MCF7, 72 h.
For a further data set, the system named is B16-F10. Kind of data set: Growth inhibition of pro-apoptotic stimuli-sensitive mouse B16F10 cells after 72 hrs by MTT assay. The data set is classed as functional. The conditions noted are these: B16-F10, 72 h. The method in brief: as §1
The nature of data set [2]: Growth inhibition of pro-apoptotic stimuli-resistant human U373 cells after 72 hrs by MTT assay. The format is functional, U-373MG ATCC. The conditions noted are these: U373 MG. The method in brief: as §1
(In general: Tetrazolium dyes change colour on reduction, which living cells bring about.)

In a further data set the test system is SK-MEL-28. Kind of data set: Growth inhibition of pro-apoptotic stimuli-resistant human SK-MEL-28 cells after 72 hrs by MTT assay. The format is functional. The note with it: SK-MEL-28, 72 h. The gist of the method:
as §1

The nature of data set [3]: Growth inhibition of pro-apoptotic stimuli-sensitive human Hs683 cells after 72 hrs by MTT assay. The format is functional. The conditions noted are these: Hs 683, 72 h. The gist of the method:
as §1

Another data set relates to A549. Kind of data set: Growth inhibition of pro-apoptotic stimuli-resistant human A549 cells after 72 hrs by MTT assay. The format is functional. The note with it: A549, 72 h. The method in brief:
as §1

A further data set relates to PC-3. Nature of the data set: Growth inhibition of human PC3 cells after 72 hrs by MTT assay. The note with it: PC-3, 72 h. The format is functional.
The nature of data set [4]: Ratio of lycorine GI50 to compound GI50 for pro-apoptotic stimuli-resistant human U373 cells after 72 hrs by MTT assay. The data set is classed as functional, U-373MG ATCC.

Usually GI50 stands for the concentration at which growth is held to half of that of the control. Low values mean greater sensitivity of the cells, high ones lower sensitivity of the cells. Consider `CCCCCCCCCCCCCCCC(=O)O[C@H]1[C@H]2c3cc4c(cc3CN3CCC(=C[C@@H]1O)[C@H]23)OCO4`, for which the concentration for 50% growth inhibition (GI50) in the data set on T98G was determined as 7 µM; in the data set on MCF7, 32 µM; in the data set on B16-F10 it was 28 µM; in data set [2], 24 µM; in the data set with SK-MEL-28, 35 µM; in [3] it was 27 µM. Moreover, the GI50 amounted to 26 µM in the data set on A549 and 29 µM with PC-3. In data set [1], this compound gave a Stability of 3 days.

`CCCCCCCCCCCCCCCCCC(=O)O[C@H]1[C@H]2c3cc4c(cc3CN3CCC(=C[C@@H]1O)[C@H]23)OCO4`: the GI50 is 16 µM in the data set with T98G; 38 µM in the data set on MCF7; 23 µM with B16-F10; 8 µM in data set [2]; 34 µM in the data set on SK-MEL-28; 24 µM in [3]. The GI50 came to 23 µM with A549 and 26 µM with PC-3. In data set [1], this compound came in with a Stability of 3 days.

For the compound `C=CCO[C@H]1[C@H]2c3cc4c(cc3CN3CCC(=C[C@@H]1OCC=C)[C@H]23)OCO4` [DIALLYLLYCORINE], the GI50 in the data set on T98G came out at 4 µM; in the data set with MCF7, 0.2 µM; in the data set with B16-F10, 4 µM; in data set [2], 0.03 µM; in the data set with SK-MEL-28 it was 6 µM; in data set [3] it was 2 µM. The GI50 in the data set on A549 turned out to be 4 µM; in the data set with PC-3, 1 µM. For the same compound, the RatioGI50 in data set [4] is reported as 100.

On to `CC(=O)O[C@@H]1[C@@H](OC(C)=O)[C@H](O)[C@@]2(O)CCN3C(=O)c4cc5c(cc4[C@H]1[C@H]32)OCO5`, for which the GI50 in the data set with T98G was more than 100 µM; in the data set on MCF7, more than 100 µM; in the data set on B16-F10, 86 µM; in data set [2] it was more than 100 µM; in the data set with SK-MEL-28 it was more than 100 µM; in data set [3], more than 100 µM. Further, the GI50 in the data set on A549 and in the data set on PC-3 was more than 100 µM throughout.

With `CC(=O)O[C@H]1[C@H]2c3cc4c(cc3CN3CCC(=C[C@@H]1O[Si](C(C)C)(C(C)C)C(C)C)[C@H]23)OCO4`, the GI50 in the data set on T98G worked out at 6 µM; with MCF7, 27 µM; in the data set with B16-F10 it was 30 µM; in [2], 15 µM; with SK-MEL-28 it was 34 µM; in data set [3], 36 µM. Besides, the figures for the GI50 with A549 and with PC-3 were 18 µM and 26 µM, respectively.

Take `CC(=O)O[C@H]1[C@H]2c3cc4c(cc3CN3CCC(=C[C@@H]1O)[C@H]23)OCO4`: the GI50 came out at 2 µM with T98G; 4 µM in the data set on MCF7; 43 µM in the data set with B16-F10; 4 µM in data set [2]; 3 µM in the data set with SK-MEL-28; 11 µM in data set [3]. In addition, the GI50 in the data set on A549 and in the data set with PC-3 was 3 µM each time.

As to `CC(=O)Oc1cc2c3c(c1)c1cc4c(cc1c(=O)n3CC2)OCO4`, the GI50 was 29 µM with T98G; 50 µM in the data set on MCF7; 20 µM with B16-F10; 21 µM in data set [2]; more than 100 µM in the data set on SK-MEL-28; 20 µM in data set [3]. For the same compound, the GI50 with A549 stood at 23 µM; in the data set on PC-3, 33 µM.

With `O=c1c2cc3c(cc2c2cccc4ccn1c42)OCO3`, the GI50 in the data set on T98G was 96 µM; with MCF7, 27 µM; with B16-F10, 34 µM; in data set [2], 27 µM; in the data set on SK-MEL-28, more than 100 µM; in data set [3] it was 19 µM. Also, the figures for the GI50 with A549 and with PC-3 were 96 µM and more than 100 µM, respectively.

As for `CCOC(=O)C[C@@]12C=C[C@@H](OC(C)=O)[C@H]3c4cc5c(cc4CN(CC1)[C@@H]32)OCO5`, the GI50 in the data set with T98G is more than 100 µM; with MCF7 it was more than 100 µM; in the data set on B16-F10, 79 µM; in data set [2] it was more than 100 µM; in the data set on SK-MEL-28, more than 100 µM; in data set [3], more than 100 µM. In addition, the GI50 in the data set with A549 and in the data set with PC-3 was more than 100 µM throughout.

`CCCCCCCC/C=C\CCCCCCCC(=O)O[C@H]1[C@H]2c3cc4c(cc3CN3CCC(=C[C@@H]1O)[C@H]23)OCO4`: the GI50 in the data set with T98G is 0.8 µM; in the data set with MCF7 it was 30 µM; in the data set on B16-F10, 21 µM; in [2], 4 µM; in the data set with SK-MEL-28 it was 30 µM; in data set [3], 14 µM. Moreover, the GI50 in the data set with A549 amounted to 14 µM; with PC-3, 22 µM. The Stability in data set [1] is 3 days.

For the compound `CCCCCCCCCCCCCCCC(=O)O[C@H]1[C@H]2c3cc4c(cc3CN3CCC(=C[C@@H]1O[Si](C(C)C)(C(C)C)C(C)C)[C@H]23)OCO4`, the GI50 in the data set on T98G came to 3 µM; in the data set on MCF7, 25 µM; in the data set on B16-F10 it was 38 µM; in [2] it was 13 µM; in the data set with SK-MEL-28 it was 38 µM; in data set [3], 21 µM. In addition, the concentration for 50% growth inhibition (GI50) in the data set with A549 is 9 µM; in the data set with PC-3 it was 20 µM.

Take `O=C(O[C@H]1C=C2CCN3Cc4cc5c(cc4[C@H]([C@@H]1O)[C@@H]23)OCO5)c1ccccc1`: the GI50 in the data set on T98G worked out at 70 µM; with MCF7, 23 µM; with B16-F10, 21 µM; in data set [2], 1 µM; in the data set with SK-MEL-28, 60 µM; in [3], 6 µM. The GI50 in the data set with A549 turned out to be 70 µM; in the data set on PC-3, 34 µM.

For the compound `O=c1c2cc3c(cc2c2cc(O)cc4c2n1CC4)OCO3`, the GI50 is 41 µM with T98G; 9 µM with MCF7; 38 µM in the data set with B16-F10; 49 µM in [2]; more than 100 µM with SK-MEL-28; 40 µM in data set [3]. The GI50 came out at 44 µM in the data set with A549 and 48 µM in the data set on PC-3.

Take `CC/C=C\C/C=C\C/C=C\C/C=C\C/C=C\C/C=C\CCC(=O)O[C@H]1[C@H]2c3cc4c(cc3CN3CCC(=C[C@@H]1O)[C@H]23)OCO4`: the GI50 in the data set with T98G came to 3 µM; in the data set on MCF7, 21 µM; in the data set on B16-F10 it was 18 µM; in data set [2], 8 µM; in the data set with SK-MEL-28, 25 µM; in [3] it was 20 µM. For the same compound, the GI50 with A549 stood at 15 µM; in the data set on PC-3 it was 19 µM. The Stability in data set [1] is 3 days.

As to `CCC(=O)O[C@H]1[C@H]2c3cc4c(cc3CN3CCC(=C[C@@H]1OC(=O)CC)[C@H]23)OCO4`, the GI50 was found to be 0.6 µM in the data set on T98G; 22 µM in the data set with MCF7; 29 µM in the data set on B16-F10; 3 µM in data set [2]; 43 µM in the data set on SK-MEL-28; 8 µM in data set [3]. Further, the GI50 in the data set with A549 was determined as 4 µM; in the data set on PC-3 it was 41 µM.

In the case of `O=C1c2cc3c(cc2[C@@H]2[C@H](O)[C@@H](O)[C@H](O)C4=CCN1[C@H]42)OCO3`, the GI50 (in the data set with T98G; in the data set with MCF7; in the data set with B16-F10; in [2]; in the data set on SK-MEL-28; in data set [3]) was more than 100 µM throughout. Further, the GI50 with A549 and with PC-3 was more than 100 µM each time.
